These results are taken from ChEMBL document CHEMBL4619808, “Tailoring the Physicochemical Properties of Antimicrobial Peptides onto a Thiazole-Based γ-Peptide Foldamer” (J Med Chem, 2020).

Converted amounts (≈) assume the structure as drawn. The source made the active and inactive calls.

Data set [1] deals with Escherichia coli. Nature of the data set: Antimicrobial activity against Escherichia coli ATCC 8739 assessed as inhibition of microbial growth measured after 8 passes in presence of sublethal compound concentration concentrations. The class given is functional.
In data set [2] the test system is Escherichia coli. Nature of the data set: Antimicrobial activity against Escherichia coli ATCC 8739 assessed as inhibition of microbial growth incubated for 24 hrs. It is filed as functional. The note with it: ATCC 8739, 24 h. In outline:
(§1)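 Broth microdilution. Strains grown overnight on TSA at 37°C, suspended to 10⁸ CFU/mL in Tryptone-Sel, then diluted to 10⁶ CFU/mL in double-strength Mueller-Hinton broth. Two-fold serial dilutions in sterile water (pH 7.4–7.7) mixed 1:1 with inoculum. Incubation 24 h at 37°C. MIC is the lowest concentration inhibiting growth. Duplicate wells, three independent experiments.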

Data set [3] has as its system Candida albicans. Nature of the data set: Antimicrobial activity against Candida albicans ATCC 10231 assessed as inhibition of microbial growth incubated for 48 hrs. The note with it: ATCC 10231, 48 h. It is filed as functional. The gist of the method:
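C. albicans grown 48 h on Sabouraud at 20–25°C, suspended to 10⁸ CFU/mL, then diluted to 10⁶ CFU/mL in double-strength Mueller-Hinton broth. Two-fold serial dilutions in water (pH 7.4–7.7) mixed 1:1 with inoculum. Incubation 48 h at 25°C. MIC is the lowest concentration inhibiting growth. Duplicate wells, three independent experiments.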

For data set [4], the system named is Bacillus subtilis. Description: Antimicrobial activity against Bacillus subtilis ATCC 6633 assessed as inhibition of microbial growth incubated for 24 hrs. It is filed as functional. The note with it: ATCC 6633, 24 h. In outline: as §1
Data set [5] deals with Candida albicans. Nature of the data set: Microbicidal activity against Candida albicans ATCC 10231 assessed as inhibition of colony growth incubated for 48 hrs followed by replating and further incubated for 48 hrs. It is filed as functional. The note with it: ATCC 10231, 48 h.
The test system of data set [6] is Escherichia coli. Nature of the data set: Antimicrobial activity against Escherichia coli ATCC 8739 assessed as reduction in viable bacterial cell count at 4 to 8 times MIC incubated for 40 to 60 mins by time kill assay relative to control. The class given is functional, organism-based.
Data set [7] deals with Bacillus subtilis. Nature of the data set: Microbicidal activity against Bacillus subtilis ATCC 6633 assessed as inhibition of colony growth incubated for 24 hrs followed by replating and further incubated for 24 hrs. It is filed as functional. The note with it: ATCC 6633, 24 h.
Data set [8] deals with Pseudomonas aeruginosa. Description: Antimicrobial activity against Pseudomonas aeruginosa ATCC 9027 assessed as inhibition of microbial growth incubated for 24 hrs. It is filed as functional. The note with it: ATCC 9027, 24 h. The gist of the method: as §1
In data set [9] the test system is Escherichia coli. Description: Antimicrobial activity against Escherichia coli ATCC 8739 assessed as increase in region of cellular aggregation at 1 to 8 times MIC incubated for 60 mins by surface electron microscopy. It is filed as functional, organism-based.
Data set [10] is described as follows: Hemolytic activity in human RBC assessed as induction of hemolysis incubated for 1 hr. The class given is cell-based, Erythrocyte. The note with it: red blood cells (erythrocytes), read-out: HD50. The gist of the method:
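Human RBCs washed in PBS and used at 5% packed cell volume, mixed 1:1 with two-fold serial dilutions in PBS (pH 7.4–7.7). Incubation 1 h at 37°C, then centrifugation at 1500g for 10 min at 5°C. Supernatant absorbance read at 490 nm against PBS (0%) and 1% SDS/Tris (100%) controls. HC50 from three independent experiments, double duplicate.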

For data set [11], the system named is Enterococcus faecalis. Nature of the data set: Microbicidal activity against Enterococcus faecalis ATCC 29121 assessed as inhibition of colony growth incubated for 24 hrs followed by replating and further incubated for 24 hrs. It is filed as functional. The note with it: ATCC 29121, 24 h.
The test system of data set [12] is Escherichia coli. Description: Induction of membrane depolarization in Escherichia coli ATCC 8739 incubated for 2 hrs by [DiSC3(5)] probe based fluorescence assay. It is filed as functional, organism-based. The gist of the method:
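E. coli ATCC8739 grown 2 h at 37°C in Mueller-Hinton broth, washed and resuspended in 20 mM glucose/5 mM HEPES pH 7.2 to OD600 0.05. DiSC3(5) added at 0.6 µM final and preincubated at 37°C until fluorescence stabilized. Compound added at 0.19–12.5 µM final; fluorescence (ex 620, em 670 nm) followed over 30 min. Duplicate, three independent experiments.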

The subject of data set [13] is Escherichia coli. Description: Antimicrobial activity against Escherichia coli ATCC 8739 assessed as reduction in viable bacterial cell count at 8 times MIC incubated up to 120 mins by time kill assay relative to control. The class given is functional.
Data set [14] relates to Staphylococcus aureus. Description: Microbicidal activity against Staphylococcus aureus ATCC 6538 assessed as inhibition of colony growth incubated for 24 hrs followed by replating and further incubated for 24 hrs. The note with it: ATCC 6538, 24 h. It is filed as functional.
The test system of data set [15] is Pseudomonas aeruginosa. Nature of the data set: Microbicidal activity against Pseudomonas aeruginosa ATCC 9027 assessed as inhibition of colony growth incubated for 24 hrs followed by replating and further incubated for 24 hrs. It is filed as functional. The note with it: ATCC 9027, 24 h.
In data set [16] the test system is Staphylococcus aureus. Nature of the data set: Antimicrobial activity against Staphylococcus aureus ATCC 6538 assessed as inhibition of microbial growth incubated for 24 hrs. The class given is functional. The note with it: ATCC 6538, 24 h. In outline: as §1
In data set [17] the test system is Escherichia coli. Description: Antimicrobial activity against Escherichia coli ATCC 8739 assessed as induction of spherical elements around bacteria at 1 to 8 times MIC incubated for 60 mins by surface electron microscopy. The class given is functional, organism-based.
Data set [18] relates to Escherichia coli. Nature of the data set: Antimicrobial activity against Escherichia coli ATCC 8739 assessed as induction of blisters and protruding vesicles on cell surface at 1 to 8 times MIC incubated for 60 mins by surface electron microscopy. The class given is functional, organism-based.
Data set [19] deals with Escherichia coli. Nature of the data set: Microbicidal activity against Escherichia coli ATCC 8739 assessed as inhibition of colony growth incubated for 24 hrs followed by replating and further incubated for 24 hrs. The class given is functional. The note with it: ATCC 8739, 24 h.
Data set [20] concerns Escherichia coli. Description: Antimicrobial activity against Escherichia coli ATCC 8739 assessed as effect on bacterial morphology by measuring bacterial length at 1 to 8 times MIC incubated for 60 mins by surface electron microscopy (reference value: 2 micrometer). It is filed as functional.
In data set [21] the test system is Enterococcus faecalis. Nature of the data set: Antimicrobial activity against Enterococcus faecalis ATCC 29121 assessed as inhibition of microbial growth incubated for 24 hrs. It is filed as functional. The note with it: ATCC 29121, 24 h. The gist of the method: as §1
Data set [22] deals with Escherichia coli. Nature of the data set: Antimicrobial activity against Escherichia coli ATCC 8739 assessed as reduction in viable bacterial cell count at 1 times MIC incubated up to 120 mins by time kill assay relative to control. The class given is functional.

A word on the MIC: it is the smallest concentration in the dilution series that meets the test's criterion for growth inhibition. On to `CO/N=C(\C(=O)N[C@@H]1C(=O)N2C(C(=O)O)=C(COC(C)=O)CS[C@H]12)c1csc(N)n1` [CEFOTAXIME], for which the MIC is 0.8 µg/mL in data set [1] and under 0.05 µg/mL in data set [2].
On to `CC(=O)N[C@@H](CCCNC(=N)N)c1nc(C)sc1C(=O)N[C@@H](C)c1nc(CCCNC(=N)N)sc1C(=O)N[C@@H](C)c1nc(C)sc1C(=O)N[C@@H](CCCNC(=N)N)c1nc(C)sc1C(=O)N[C@@H](C)c1nc(CCCNC(=N)N)sc1C(=O)N[C@@H](C)c1nc(C)sc1C(=O)N[C@@H](CCCNC(=N)N)c1nc(C)sc1C(=O)N[C@@H](C)c1nc(CCCNC(=N)N)sc1C(=O)N[C@@H](C)c1nc(C)sc1C(=O)N[C@@H](CCCNC(=N)N)c1nc(C)sc1C(=O)N[C@@H](C)c1nc(CCCNC(=N)N)sc1C(=O)N[C@@H](C)c1nc(C)sc1C(N)=O`, for which the MIC was 6.2 µM in data set [3]; 0.6 µM in [4]; 4.2 µM in data set [8]; 3.1 µM in [16]; 20.8 µM in data set [21]; 1.8 µM in [2]. The MBC in data set [5] was determined as 6.2 µM (≈ 17.1 µg/mL); in data set [7], 0.8 µM (≈ 2.21 µg/mL); in data set [11], 25 µM (≈ 69 µg/mL); in data set [14], 7.8 µM (≈ 21.5 µg/mL); in data set [15] it was 4.7 µM (≈ 13 µg/mL); in data set [19], 2.3 µM (≈ 6.34 µg/mL). Further, the outcome in [6], in data set [9] and in data set [18] was Active. In addition, the HC50 at 1 h in data set [10] was over 100 µM. Also, the Activity entry is “Dose-dependent effect” in [12]; 4.73 log10CFU/ml in data set [13]; “Dose-dependent effect” in data set [17]; 1.3 um in data set [20]; 0.95 log10CFU/ml in data set [22]. The MIC entry in data set [1] was “Active”.
In the case of `CC(=O)N[C@@H](CCCNC(=N)N)c1nc(C)sc1C(=O)N[C@@H](C)c1nc(CCCNC(=N)N)sc1C(=O)N[C@@H](C)c1nc(C)sc1C(=O)N[C@@H](CCCNC(=N)N)c1nc(C)sc1C(=O)N[C@@H](C)c1nc(CCCNC(=N)N)sc1C(=O)N[C@@H](C)c1nc(C)sc1C(=O)N[C@@H](CCCNC(=N)N)c1nc(C)sc1C(=O)N[C@@H](C)c1nc(CCCNC(=N)N)sc1C(=O)N[C@@H](C)c1nc(C)sc1C(N)=O`, the MIC in data set [3] came to 9.4 µM; in data set [4], 0.5 µM; in [8] it was 54 µM; in data set [16], 14.6 µM; in [21], 100 µM; in data set [2], 0.8 µM. Also, the MBC in data set [5] is 12.5 µM (≈ 26 µg/mL); in data set [7], 0.5 µM (≈ 1.04 µg/mL); in [11] it was over 100 µM; in [14], 16.5 µM (≈ 34.4 µg/mL); in [15], 100 µM (≈ 208 µg/mL); in data set [19] it was 0.8 µM (≈ 1.67 µg/mL). For the same compound, the HC50 at 1 h in data set [10] was over 100 µM.
